Measurements: ChEMBL document CHEMBL4354817, “4-(3-Aminoazetidin-1-yl)pyrimidin-2-amines as High-Affinity Non-imidazole Histamine H3 Receptor Agonists with in Vivo Central Nervous System Activity” (J Med Chem, 2019)

What was measured:
[1] = molecular target: T1, Histamine H3 receptor (Homo sapiens, UniProt Q9Y5N1); test: Displacement of [3H]NAMH from human H3R expressed in HEK293T cells incubated for 2 hrs by microbeta scintillation counting analysis; format: cell-based
Summary of the method: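 Homogenates of HEK293T cells transiently expressing hH3R or mH3R, harvested 48 h post-transfection, incubated with 2 nM [3H]NAMH and increasing unlabeled ligand in 50 mM Tris–HCl pH 7.4, 2 h at 25 °C. Rapid filtration over 0.5% PEI-coated GF/C filters, scintillation counting. One-site fit; IC50 converted to pKi by Cheng–Prusoff; three experiments in triplicate.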

[2] = molecular target: T1, Histamine H3 receptor; test: Intrinsic activity at human H3R expressed on HEK293T cells assessed as activation of forskolin-induced CRE-driven luciferase activity co-incubated with forskolin for 6 hrs and measured after 30 mins by CRE-luciferase reporter gene assay relative to histamine; format: functional
Summary of the method: (§1)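 HEK293T cells transiently transfected (PEI method) in suspension with receptor cDNA (1000 ng), CRE-luciferase (2500 ng) and empty pcDEF3; 50.000 cells/well on poly-L-lysine, grown 24 h. Stimulated with increasing ligand concentrations plus 1 μM forskolin, 37 °C, 5% CO2, 6 h. Luciferase reagent (ATP, D-luciferin) added, luminescence read after 30 min at 37 °C. Nonlinear regression; α relative to histamine; three experiments in triplicate.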

[3] = molecular target: T1, Histamine H3 receptor; test: Agonist activity at human H3R expressed on HEK293T cells assessed as inhibition of forskolin-induced CRE-driven luciferase activity co-incubated with forskolin for 6 hrs and measured after 30 mins by CRE-luciferase reporter gene assay; format: functional; summary of the method: as §1

T1 sequence (Q9Y5N1 whole entry): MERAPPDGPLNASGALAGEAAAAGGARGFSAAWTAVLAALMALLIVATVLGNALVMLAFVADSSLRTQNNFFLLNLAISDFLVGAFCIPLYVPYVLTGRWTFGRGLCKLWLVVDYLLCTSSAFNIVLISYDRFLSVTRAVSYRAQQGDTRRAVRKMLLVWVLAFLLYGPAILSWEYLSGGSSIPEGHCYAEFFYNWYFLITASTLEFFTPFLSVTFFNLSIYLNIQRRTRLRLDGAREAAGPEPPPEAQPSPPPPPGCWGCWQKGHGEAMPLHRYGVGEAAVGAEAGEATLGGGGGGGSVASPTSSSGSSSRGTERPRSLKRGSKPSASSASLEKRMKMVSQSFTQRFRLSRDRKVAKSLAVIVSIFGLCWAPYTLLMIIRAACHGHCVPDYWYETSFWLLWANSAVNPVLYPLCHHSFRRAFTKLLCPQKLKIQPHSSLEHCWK

SMILES	Ki [1]	Intrinsic activity [2]	EC50 [3]
Cc1cc(N2CC(N(C)C)C2)nc(N)n1	316 nM	0.9	39.8 nM
CC(C)c1cc(N2CC(N(C)C)C2)nc(N)n1	126 nM	0.4	100 nM
CCNC1CN(c2cc(CC)nc(N)n2)C1	126 nM	0.9	31.6 nM
CCN(CC)C1CN(c2ccnc(N)n2)C1	63.1 nM	1.2	7.94 nM
CCc1cc(N2CC(N(C)C)C2)nc(N)n1	251 nM	0.8	63.1 nM
CCc1cc(N2CC(N)C2)nc(N)n1	79.4 nM	0.9	31.6 nM

The next compounds have a lower Ki [1] than those just listed; values first:

Ki [1]	Intrinsic activity [2]	EC50 [3]	SMILES
31.6 nM	0.8	10 nM	CNC1CN(c2cc(C)nc(N)n2)C1
15.8 nM	1.2	0.794 nM	CCCCNC1CN(c2ccnc(N)n2)C1
15.8 nM	1.1	5.01 nM	Nc1nccc(N2CC(N)C2)n1
39.8 nM	1.2	3.16 nM	CC(C)NC1CN(c2ccnc(N)n2)C1
50.1 nM	1	3.98 nM	CN(C)C1CN(c2ccnc(N)n2)C1
39.8 nM	1.1	5.01 nM	CC(C)CNC1CN(c2ccnc(N)n2)C1
